Reference: ChEMBL document CHEMBL5247578, “Effective synthesis of benzimidazoles-imidazo[1,2-a]pyrazine conjugates: A comparative study of mono-and bis-benzimidazoles for antitumor activity” (Eur J Med Chem, 2019)

Experiment: n-Octanol/phosphate buffer partition coefficient, logP of the compound at pH 7.4 incubated for 85 mins by shake-flask method
Assay type: physicochemical
Method in brief: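 Octanol–water partition by shake-flask: n-octanol with 0.15 M phosphate buffer pH 7.4 at 10:1 volumes. Buffer-phase absorbance read before mixing, then shaken 50 min and centrifuged at 2500 rpm for 35 min. Buffer absorbance read again; P = (Ai−Af)/Af × Vw/Vo.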

logD at 1.417 h | SMILES
1.66 | CCc1ccc(-c2cn3ccnc3c(-c3ccc4ncn(C5CCCCC5)c4c3)n2)cc1
1.87 | Cc1cccc(-c2cn3ccnc3c(-c3ccc4ncn(C5CCCCC5)c4c3)n2)c1
